# Compound activity (PubChem BioAssay)
# Beta apoptosis – blocks beta cell apoptosis; INS-1E cytokine-induced death, ATP luminescence, 48 h; percent of positive-control rescue, neutral wells zero; AID 435005; protection from apoptosis, % (no concentration beside the values); actives 0.8% (n = 300,000);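 active = Every replicate reaches about 75%, or at least half do and their mean reaches it too, limit read from the data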;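 also: 0% = cytokine-treated negative control wells and 100% = positive control rescue; higher means more ATP so stronger rescue from cytokine killing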
# Efflux pump inh – blocks antifungal efflux pumps in multiplex yeast assay. S. cerevisiae Candida pump triplex, Nile Red efflux. inhibition, % at 10 µM. actives 0.44% (n = 330,000). AID 485275;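 active = plate passing quality check with inhibition over a set limit, or well fluorescence over plate mean plus 4 SD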;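 also: Nile Red retained in pooled yeast measured as flow cytometry median fluorescence; 0% = buffer negative control and 100% = Enniatin B positive control; higher means more Nile Red kept so more efflux inhibition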
# WT yeast gro inh – growth inhibition of WT yeast, mitochondrial fusion screen | inhibition, % at 10 µM | mitochondrial fusion phenotypic screen, WT strain | actives 2.1% (n = 190,000) | AID 1362; in the data active = inhibition above about 58%; tested in S. cerevisiae
# Mot1-301 SUMO – inhibitors of SUMOylation pathway: yeast Mot1-301 growth rescue; S. cerevisiae Mot1-301 growth rescue, ATP luminescence, 38.5C; percent above DMSO median, 100 means doubled; growth rescue, % at 18.8 µM; actives 1% (n = 320,000); AID 2716;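 active = every valid replicate shows activation above 250% relative to neutral control wells; inactive = the rest, any valid replicate at or below 250%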;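 also: OY570 slx delta 5 strain wells were the positive control but not used for scaling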
# T cruzi inh – T. cruzi replication inhibition. T. cruzi beta-gal in NIH3T3, luminescence, 90 h. inhibition, % (concentration not given with the values). actives 1.4% (n = 300,000). AID 1885;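 active = mean inhibition across valid replicates above about 55%, limit read from the data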;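 also: signal also drops with host cell toxicity which is not excluded here; 0% = plate median of DMSO wells and 100% = zero luminescence signal; higher percent means less beta-gal luminescence so fewer parasites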
#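 assay system = mouse NIH/3T3 fibroblasts infected with β-gal-expressing T. cruzi Tulahuen C4 | input = 5,000 NIH/3T3 host cells per well | buffer or medium = DMEM plus 2% FBS | timing = 3 h host attachment, then at least 90 h co-culture | measured by = GalScreen luminescence, 60 min | evaluation = luminescence reflecting intracellular parasite burden, expressed as percent inhibition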
# CSC inhib – cancer stem cell inhibition; cancer stem cell-like cells viability, luminescence; inhibition, % at 7.5 µM; actives 1.1% (n = 300,000); AID 2717; in the data active = inhibition above about 75%; tested in HMLE shEcad cells
# Yeast Mot1 SUMO – SUMO pathway inhibitors in yeast Mot1-301 growth; S. cerevisiae Mot1-301 galactose growth, ATP luminescence, 24 h; -100 = growth of slx-deleted rescue strain; shares compounds with Mot1-301 SUMO; AID 493004; 2,300 tested, under 10 active; growth activity, percent, % at 42 µM;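 active = Signal drops as the depositor expects, and the fitted half-maximal dose is no more than ten times the top valid tested dose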;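 also: more negative values mean stronger growth rescue toward the control strain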
# * hit, by the source's call; x = no result shown; + = active, no number; [ ] = remark or other dose. Sampled rows, rich in hits. Any-hit rate of the full collection: about 4.8%.
SMILES,Beta apoptosis,Efflux pump inh,WT yeast gro inh,Mot1-301 SUMO,T cruzi inh,CSC inhib,Yeast Mot1 SUMO
CC(=O)N1CCN(c2nnnn2-c2ccccc2)CC1,0,0,-15,4,-8,0,x
Cc1ccccc1OCc1nc(-c2ccccc2)no1,-1,0,6,390*,6,-5,-1
C=CCC(C(=O)OC)(C(=O)OC)c1ccccc1[N+](=O)[O-],2,0,5,-5,-25,-16,x
Cc1ccc(C(=O)O[C@H](C(=O)O)[C@H](OC(=O)c2ccc(C)cc2)C(=O)O)cc1,-5,0,x,114,-8,-9,x
O=[N+]([O-])c1cccc(-c2nc3ccc([N+](=O)[O-])cc3[nH]2)c1,39,0,20,359*,23,28,1
O=S(=O)(Nc1ccc(N2CCCCC2)cc1)c1cccs1,12,1,2,-30,24,0,x
Cc1nn(-c2ccccc2)c(Cl)c1/C=N/NC(=O)c1ccccc1F,-3,0,x,37,9,4,x
CC1(C)CC(=O)c2cnc(NC(=O)CCc3ccccc3)nc2C1,-2,0,-4,196,-14,x,x
O=c1ccnc(Nc2ccc3c(c2)OCCO3)[nH]1,x,0,-6,-20,-15,-17,x
CC1CCC(C(C)C)C(OC(=O)COC(=O)c2cccn2C)C1 (stereo not given),2,0,74*,377*,-1,-16,0
COc1cc2c(cc1OC)C(c1ccsc1)CC(=O)N2 (stereo not given),-5,0,5,739,-7,-9,x
Cc1c(NC(C)c2cc(Cl)ccc2O)c(=O)n(-c2ccccc2)n1C (stereo not given),0,0,0,455*,-36,0,1
CC(C)(C)NC(=O)CN(Cc1cccs1)C(=O)C1COc2ccccc2O1 (stereo not given),-4,0,-4,19,20,-2,x
CC(=O)N/N=C(\C)C1COc2ccccc2O1 (stereo not given),-2,0,x,-9,2,-1,x
CS(=O)(=O)N(CC(=O)NCCSCc1ccccc1)c1ccc2c(c1)OCO2,3,0,3,+,8,16,0
C=CCN1C(=O)/C(=C\c2ccc(C)cc2)N=C1SCC(=O)NCCC,-4,0,-4,+,-25,3,0
Cc1ccnc(NC(=O)Nc2ccc(Br)cc2Cl)c1,1,0,3,7,6,-9,x
C/C=C/C(=O)OCC(=O)Nc1nc2ccc(C)cc2s1,3,0,10,361*,-5,-12,0
CNC(=O)c1ccc(NC(=O)Nc2ccccc2)cc1,-1,0,x,-23,-6,4,x
CCN1C(=S)N[C@@H](CCc2ccccc2)C(C(=O)OC)=C1C,-3,0,x,+,-15,6,0
CCOC(=O)C1C(=O)NC(SCC(=O)Nc2nccs2)=C(C#N)C1c1ccccc1OCC (stereo not given),-8,0,28,633*,-4,3,0
COc1ccc(CCNc2nc(C)nc3c2oc2ccccc23)cc1OC,70,0,16,1,9,-14,x
O=C1C2CCCN2C(=S)N1C1CCCCC1 (stereo not given),-1,0,x,622*,-9,1,-1
CNC(=O)c1[nH]cnc1C(=O)NCC(=O)OCc1ccccc1,0,0,x,-10,3,-6,x
CCOc1ccc(C(=O)Nc2ccc(CN3CCOCC3)cc2)cc1Br,x,0,x,365*,-7,x,0[21 µM]
Cc1ccccc1NC(=S)NCCO,-5,0,-5,9,-19,-8,x
O=C1CC(=O)NC(SCC(=O)Nc2ccccc2[N+](=O)[O-])=N1,-4,0,x,1,0,-8,x
Cc1cc(C)c2nc(N(CCCN(C)C)C(=O)c3ccc(S(=O)(=O)N4CCCCCC4)cc3)sc2c1,x,0,x,125,54,0,x
